Assay results as given in ChEMBL document CHEMBL1125311, “Inhibition of human leukocyte elastase. 4. Selection of a substituted cephalosporin (L-658,758) as a topical aerosol” (J Med Chem, 1992).
Blank lines part the entries; values can stand above or below the molecule they belong to.

Legend:
[1] = biological target: T1, Neutrophil elastase (Homo sapiens) (UniProt P08246)
T1 sequence (whole entry): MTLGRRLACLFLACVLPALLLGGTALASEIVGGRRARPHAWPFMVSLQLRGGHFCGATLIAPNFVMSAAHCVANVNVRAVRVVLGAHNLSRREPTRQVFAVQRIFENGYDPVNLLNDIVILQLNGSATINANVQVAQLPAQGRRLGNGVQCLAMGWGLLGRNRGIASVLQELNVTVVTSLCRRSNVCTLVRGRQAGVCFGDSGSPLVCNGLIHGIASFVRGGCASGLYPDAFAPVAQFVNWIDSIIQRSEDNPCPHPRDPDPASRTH

[2] = organism: Rattus norvegicus; experiment: Inhibitory activity against Human Leukocyte Elastase by Lung Hemorrhage assay (at 250 ug/animal)
[3] = tested on: Cricetinae gen. sp.; experiment: Inhibitory activity against Human Leukocyte Elastase by Lung Hemorrhage assay (at 200 ug/animal); type: functional, Cricetulus griseus
In short: (§1)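 Hamster duration protocol: 200 μg/animal given intratracheally 60, 120, 180 or 240 min before IT HLE instillation; hemorrhage scored after 3 h as hemoglobin (414 nm) in saline lung lavage, relative to vehicle-treated animals; three animals per point. T50 taken as time at which 50% inhibition is still obtained.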

[4] = tested on: Cricetinae gen. sp.; experiment: Inhibitory activity against Human Leukocyte Elastase by Lung Hemorrhage assay; type: functional, Cricetulus griseus
[5] = tested on: Cricetinae gen. sp.; experiment: Compound was evaluated in vivo for inhibition of HLE-induced hemorrhage in hamster lung at 200 microg 1 hr after administration prior to HLE; type: functional, Cricetulus griseus
In short: as §1

[6] = tested on: Cricetinae gen. sp.; experiment: Compound was evaluated in vivo for inhibition of HLE-induced hemorrhage in hamster lung at 200 microg 3h after administration prior to HLE; type: functional, Cricetulus griseus
In short: as §1

[7] = tested on: Cricetinae gen. sp.; experiment: Compound was evaluated in vivo for inhibition of HLE-induced hemorrhage in hamster lung at 10 ug 30 min after administration prior to HLE; type: functional, Cricetulus griseus
In short: (§2)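 Hamster, intratracheal dosing of compound (per animal) 30 min before IT instillation of 50 μg HLE (50 units in Experimental); hemorrhage read 3 h later: lungs lavaged with saline, hemoglobin in lavage measured at 414 nm. Percent inhibition from drug-treated vs vehicle-treated hemorrhage; three animals per dose and time. Titration at 100, 30, 10, 3 μg/animal gives ED50.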

[8] = tested on: Cricetinae gen. sp.; experiment: Compound was evaluated in vivo for inhibition of HLE-induced hemorrhage in hamster lung at 200 microg 2 hr after administration prior to HLE; type: functional, Cricetulus griseus
In short: as §1

[9] = tested on: Cricetinae gen. sp.; experiment: Compound was evaluated in vivo for inhibition of HLE-induced hemorrhage in hamster lung at 100 microg 30 min after administration prior to HLE; type: functional, Cricetulus griseus
In short: as §2

[10] = tested on: Cricetinae gen. sp.; experiment: Inhibitory activity against Human Leukocyte Elastase by Lung Hemorrhage assay (Effective dose at 15 microg); type: functional, Cricetulus griseus
[11] = tested on: Cricetinae gen. sp.; experiment: Compound was evaluated in vivo for inhibition of HLE-induced hemorrhage in hamster lung at 30 ug 30 min after administration prior to HLE; type: functional, Cricetulus griseus
In short: as §2

[12] = tested on: Cricetinae gen. sp.; experiment: Inhibitory activity against Human Leukocyte Elastase by Lung Hemorrhage assay ( at 30 min); type: functional, Cricetulus griseus
In short: as §2

[13] = tested on: Cricetinae gen. sp.; experiment: Compound was evaluated in vivo for inhibition of HLE-induced hemorrhage in hamster lung at 200 microg 4 hr after administration prior to HLE; type: functional, Cricetulus griseus
In short: as §1

[14] = Half-life value of the compound.; type: ADME
In short: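 Chemical stability: compound dissolved at 1 mg/mL in 0.5 M MOPS, pH 8.0, held at 25 °C in capped vial; aliquots quenched in 2% aqueous TFA and analysed by reverse-phase HPLC over one to two half-lives. Peak areas fit to first-order decay F(t)=A/2^(t/t1/2) to give t1/2.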

[15] = tested on: Cricetinae gen. sp.; experiment: Compound was evaluated in vivo for inhibition of HLE-induced hemorrhage in hamster lung at 200 microg, 3h after administration prior to HLE; type: functional, Cricetulus griseus
In short: as §1

[16] = tested on: Cricetinae gen. sp.; experiment: Compound was evaluated in vivo for inhibition of HLE-induced hemorrhage in hamster lung at 10microg, 30 min after administration prior to HLE; type: functional, Cricetulus griseus
In short: as §2

[17] = tested on: Cricetinae gen. sp.; experiment: Compound was evaluated in vivo for inhibition of HLE-induced hemorrhage in hamster lung at 100 microg, 30 min after administration prior to HLE; type: functional, Cricetulus griseus
In short: as §2

[18] = tested on: Cricetinae gen. sp.; experiment: Compound was evaluated in vivo for lung hemorrhage inhibitory activity at 200 microg, 1 hr after administration prior to HLE; type: functional, Cricetulus griseus
In short: as §1

[19] = tested on: Cricetinae gen. sp.; experiment: Compound was evaluated in vivo for inhibition of HLE-induced hemorrhage in hamster lung at 200 microg, 2 hr after administration prior to HLE; type: functional, Cricetulus griseus
In short: as §1

[20] = tested on: Cricetinae gen. sp.; experiment: Compound was evaluated in vivo for inhibition of HLE-induced hemorrhage in hamster lung at 30microg, 30 min after administration prior to HLE; type: functional, Cricetulus griseus
In short: as §2

[21] = tested on: Cricetinae gen. sp.; experiment: Compound was evaluated in vivo for inhibition of HLE-induced hemorrhage in hamster lung at 200 microg, 4 hr after administration prior to HLE; type: functional, Cricetulus griseus
In short: as §1

[22] = biological target: T2, Thermolysin (Bacillus thermoproteolyticus) (UniProt P00800); experiment: Inhibitory activity against Thermolysin at 10 min (48 mM conc)
T2 sequence (whole entry): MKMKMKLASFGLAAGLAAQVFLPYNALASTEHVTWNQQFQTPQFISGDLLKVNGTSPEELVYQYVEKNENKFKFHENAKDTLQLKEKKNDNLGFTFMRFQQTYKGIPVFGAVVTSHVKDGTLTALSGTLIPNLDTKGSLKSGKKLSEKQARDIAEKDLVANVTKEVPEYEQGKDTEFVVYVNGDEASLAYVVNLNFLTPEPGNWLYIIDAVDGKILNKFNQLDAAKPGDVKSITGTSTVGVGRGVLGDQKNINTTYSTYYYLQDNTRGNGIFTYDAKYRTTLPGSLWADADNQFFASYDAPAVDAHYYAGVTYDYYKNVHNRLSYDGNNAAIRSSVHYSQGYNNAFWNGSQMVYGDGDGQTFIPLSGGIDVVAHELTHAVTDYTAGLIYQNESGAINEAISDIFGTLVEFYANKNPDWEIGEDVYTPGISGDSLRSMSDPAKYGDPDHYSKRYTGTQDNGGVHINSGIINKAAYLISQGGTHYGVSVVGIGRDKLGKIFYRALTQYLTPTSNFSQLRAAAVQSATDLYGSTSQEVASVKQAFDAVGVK
In short: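 Thermolysin cleaved 0.2 mM Suc-Ala-Ala-Phe-AMC in pH 7.5 TES with excess leucine aminopeptidase. Released 7-amino-4-methylcoumarin was read by fluorescence (ex 383, em 455). Percent inhibition was taken at 10 min.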

[23] = organism: Rattus norvegicus; experiment: Inhibition of lung hemorrhage caused by elastase in an acute reverse passive Arthus reaction in rat at 250 ug/animal (ED50=55 ug); type: functional
[24] = organism: Homo sapiens; experiment: Inhibitory activity against Complement cascade at 10 min (120 mM conc); type: functional
[25] = Inhibition of elastin solubilization; type: functional
[26] = tested on: Cricetinae gen. sp.; experiment: Compound was evaluated in vivo for inhibition of HLE-induced hemorrhage in hamster lung at 30 microg 30 min after administration prior to HLE; type: functional, Cricetulus griseus
In short: as §2

[27] = biological target: Prothrombin (Homo sapiens) (UniProt P00734); experiment: Inhibitory activity against Thrombin at 10 min (48 mM conc)
In short: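 Human thrombin was assayed colorimetrically with 0.2 mM Tosyl-Gly-Pro-Arg-p-nitroanilide as substrate. Percent inhibition was read at 10 min.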

[28] = biological target: Pepsin A (Homo sapiens) (UniProt P0DJD9); experiment: Inhibitory activity against Pepsin at 48 mM for 10 min
Chain of Pepsin A (Homo sapiens) (P0DJD9 63-388 limits assumed): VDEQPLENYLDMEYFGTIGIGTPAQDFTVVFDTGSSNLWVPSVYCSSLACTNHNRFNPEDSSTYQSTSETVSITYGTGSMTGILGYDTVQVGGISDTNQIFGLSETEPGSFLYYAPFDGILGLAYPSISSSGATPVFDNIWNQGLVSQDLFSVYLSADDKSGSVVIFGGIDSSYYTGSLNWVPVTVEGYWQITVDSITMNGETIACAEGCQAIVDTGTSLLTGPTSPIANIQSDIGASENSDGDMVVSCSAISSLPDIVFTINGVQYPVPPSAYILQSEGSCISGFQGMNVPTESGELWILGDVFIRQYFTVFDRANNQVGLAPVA
In short: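 Pepsin activity was tracked at 310 nm as hydrolysis of 1 mM Phe-Gly-His-p-NO2-Phe-Phe-Ala-OMe in 0.04 M formate buffer at pH 4.0. Percent inhibition was read at 10 min.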

[29] = tested on: Cricetinae gen. sp.; experiment: Compound was evaluated in vivo for inhibition of HLE-induced hemorrhage in hamster lung at 10 microg 30 min after administration prior to HLE; type: functional, Cricetulus griseus
In short: as §2

[30] = organism: Homo sapiens; experiment: Inhibitory activity against Clotting cascade at 10 min (240 nM conc); type: functional
In short: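 Whole clotting cascade tested with compound at 240 nM; percent inhibition at 10 min.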

[31] = biological target: T3, Papain (Carica papaya) (UniProt P00784); experiment: Inhibitory activity against Papain at 10 min (48 mM conc)
T3 sequence (whole entry): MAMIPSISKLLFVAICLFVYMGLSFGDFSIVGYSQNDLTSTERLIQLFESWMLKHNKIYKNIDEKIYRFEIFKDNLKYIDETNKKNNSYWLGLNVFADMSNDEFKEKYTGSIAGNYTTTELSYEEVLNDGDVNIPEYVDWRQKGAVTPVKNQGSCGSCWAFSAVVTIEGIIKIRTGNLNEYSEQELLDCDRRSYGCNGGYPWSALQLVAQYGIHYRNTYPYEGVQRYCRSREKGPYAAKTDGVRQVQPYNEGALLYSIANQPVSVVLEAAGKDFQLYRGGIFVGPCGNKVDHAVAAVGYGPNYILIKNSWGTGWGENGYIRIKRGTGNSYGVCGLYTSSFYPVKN
In short: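 Papain activity was read at 410 nm as p-nitroanilide release from benzoyl-Arg-p-nitroanilide, in pH 7.5 TES with 0.001 M EDTA, 0.005 M Cys and 10% DMSO. Percent inhibition was taken at 10 min.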

[32] = biological target: T4, Neutrophil elastase (Homo sapiens, UniProt P08246); experiment: Inhibitory activity against HLE at 10 min (48 mM conc)
T4 sequence (P08246 whole entry): T1 sequence (whole entry)

[33] = Partion ratio of the compound; type: ADME
[34] = tested on: Cricetinae gen. sp.; experiment: Inhibition of lung hemorrhage at 200 ug/animal; type: functional, Cricetulus griseus
In short: as §1

[35] = biological target: Plasminogen (Homo sapiens) (UniProt P00747); experiment: Inhibitory activity against Plasmin at 10 min (48 mM conc) using 0.2 mM Tosyl-Gly-Pro-Arg-p-nitroanilide as substrate
Chain of Plasminogen (Homo sapiens) (P00747 97-580 limits assumed): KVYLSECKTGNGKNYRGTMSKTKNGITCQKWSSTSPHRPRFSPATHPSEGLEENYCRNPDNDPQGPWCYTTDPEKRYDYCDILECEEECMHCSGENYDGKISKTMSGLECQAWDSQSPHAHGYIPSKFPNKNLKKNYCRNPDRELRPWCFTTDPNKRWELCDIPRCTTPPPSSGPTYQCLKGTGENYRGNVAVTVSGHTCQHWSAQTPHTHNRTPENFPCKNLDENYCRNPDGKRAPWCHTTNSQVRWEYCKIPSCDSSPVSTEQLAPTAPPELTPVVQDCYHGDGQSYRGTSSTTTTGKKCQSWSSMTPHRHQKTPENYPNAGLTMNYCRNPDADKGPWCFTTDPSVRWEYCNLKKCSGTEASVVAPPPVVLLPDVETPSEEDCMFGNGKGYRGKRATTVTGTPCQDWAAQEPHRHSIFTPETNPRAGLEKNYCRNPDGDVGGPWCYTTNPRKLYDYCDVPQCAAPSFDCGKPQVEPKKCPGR
Chain of Plasminogen (Homo sapiens) (P00747 581-810 limits assumed): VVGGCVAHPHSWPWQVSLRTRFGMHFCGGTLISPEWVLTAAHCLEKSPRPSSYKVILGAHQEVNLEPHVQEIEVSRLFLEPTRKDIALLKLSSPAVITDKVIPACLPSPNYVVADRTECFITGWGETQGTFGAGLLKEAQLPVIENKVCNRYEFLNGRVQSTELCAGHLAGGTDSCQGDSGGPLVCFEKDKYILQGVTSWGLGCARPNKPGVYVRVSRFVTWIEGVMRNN
In short: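 Human plasmin run under the same conditions as the HLE assay, with 0.2 mM Tosyl-Gly-Pro-Arg-p-nitroanilide as substrate. Inhibitor at 48 mM (so in the source). Percent inhibition read at 10 min.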

[36] = biological target: T5, Cathepsin G (Homo sapiens) (UniProt P08311); experiment: Inhibitory activity against Cathepsin G at 10 min (48 mM conc)using t-Boc-Tyr-ONp as substrate
T5 sequence (whole entry): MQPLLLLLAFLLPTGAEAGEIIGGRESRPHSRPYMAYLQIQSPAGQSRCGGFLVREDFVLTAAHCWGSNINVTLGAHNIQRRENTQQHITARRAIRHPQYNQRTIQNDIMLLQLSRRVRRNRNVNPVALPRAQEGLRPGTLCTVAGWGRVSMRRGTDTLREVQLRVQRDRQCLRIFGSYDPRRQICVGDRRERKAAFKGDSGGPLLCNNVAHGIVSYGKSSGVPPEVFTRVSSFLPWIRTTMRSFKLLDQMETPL

- k obs / 1 [1]: 6200 M⁻¹ s⁻¹
- half-life [14]: 22 h
SMILES: CO[C@H]1C(=O)N2C(C(=O)N(C)CC(=O)O)=C(CSc3nc(=O)c(=O)[nH]n3C)CS(=O)(=O)[C@H]12
- Inhibition [2]: 82%
- T50 [3]: 180 min
- Inhibition [4]: 86%
- Inhibition [5]: 94%
- Inhibition [6]: 64%
- Inhibition [7]: 56%
- Inhibition [8]: 90%
- Inhibition [9]: 98%
- ED50 [10]: 400 µg
- Inhibition [11]: 94%
- ED50 [12]: 10 µg
- Inhibition [13]: 37%

- k obs / 1 [1]: 900 M⁻¹ s⁻¹
SMILES: CO[C@H]1C(=O)N2C(C(=O)N3CC(O)CC3C(=O)O)=C(COC(C)=O)CS(=O)(=O)[C@H]12 (stereo partly specified)
- Inhibition [15]: 4%
- Inhibition [16]: 78%
- Inhibition [17]: 98%
- Inhibition [18]: 86%
- Inhibition [19]: 81%
- Inhibition [20]: 95%
- Inhibition [21]: 17%

SMILES: CO[C@H]1C(=O)N2C(C(=O)N3CCC[C@H]3C(=O)O)=C(COC(C)=O)CS(=O)(=O)[C@H]12
- inhibition [22]: 0%
- k obs / 1 [1]: 3800 M⁻¹ s⁻¹
- Inhibition [23]: 87%
- Inhibition [24]: 6%
- IC50 [25]: 0.5 µM
- Inhibition [4]: 70%
- Inhibition [5]: 99%
- Inhibition [6]: 78%
- Inhibition [26]: 86%
- inhibition [27]: 0%
- inhibition [28]: 0%
- Inhibition [29]: 77%
- Inhibition [30]: -8%
- inhibition [31]: 0%
- Inhibition [8]: 97%
- Ki [32]: 1.7 µM
- Inhibition [9]: 93%
- ED50 [10]: 30 µg
- Partition ratio [33]: 2
- T50 [34]: 185 min
- inhibition [35]: 14%
- Inhibition [13]: 32%
- half-life [14]: 21 h
- inhibition [36]: 18%
